Compound activity as filed in PubChem.
SENP1 FRET inh: inhibitors of human SENP1 SUMO protease catalytic domain; actives 0.21% (n = 360,000); recombinant SENP1 catalytic domain, CyPet-SUMO1-YPet FRET cleavage; Q9P0U3; AID 624204; inhibition, % at 10 µM;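 active = inhibition at least 30% at 10 µM, raw YFP signal under a set limit, fluorescence ratio 0.5 to 1.5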;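 note: 0% = enzyme with DMSO and 100% = no enzyme wells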
Target sequence (Q9P0U3 419-644 limits assumed): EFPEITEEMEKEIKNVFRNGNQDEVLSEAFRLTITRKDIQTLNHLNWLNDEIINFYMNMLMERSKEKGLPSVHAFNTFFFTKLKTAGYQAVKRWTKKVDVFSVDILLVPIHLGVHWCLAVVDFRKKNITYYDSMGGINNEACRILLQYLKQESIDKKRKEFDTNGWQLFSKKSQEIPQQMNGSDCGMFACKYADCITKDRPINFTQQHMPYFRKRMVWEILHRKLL
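Material – human SENP1 catalytic domain · Input – SENP1 enzyme, 20 pM final · Compound dosing – single concentration of 10 µM compound, 0.5% DMSO final · Timing – enzyme reaction for 50 min at room temperature, dark · Measured by – FRET fluorescence in CFP and YFP emission channels · Control set – no-enzyme wells low, DMSO-plus-enzyme wells high control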
Arr AP2 block: blocks beta-arrestin peptide binding to AP2 adaptin; AID 504490; actives 0.31% (n = 340,000); FITC-arrestin peptide / GST-AP2 beads, flow cytometry; AP2 beta2 appendage carries R879A mutation; inhibition, % at 10 µM;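 active = inhibition above a set limit, near 3 SD of compounds lacking own fluorescence, cut at about 54% in these data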;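 note: plate controls were DMSO wells for no effect and 5 µM unlabelled arrestin peptide for full effect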
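Assay system: GST-AP2 R879A bound to glutathione beads, E. coli-expressed; Medium: PBS with 0.05% Tween 20 and 0.1% BSA; Also added: fluorescein-tagged arrestin peptide at 50 nM final; Timing: 12 min plus 1 h, RT; Measured by: flow cytometry, FL1 (488/535 nm); Evaluation: percent drop in bead-associated FITC signal.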
hiPSC survival: hiPSC single-cell survival enhancement | ATPlite luminescence; 100% = ROCK inhibitor wells, 0% = DMSO | survival enhancement, % at 20 µM | actives 0.044% (n = 360,000) | AID 602274; in the data active = survival enhancement above about 18%;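 note: cells exposed to compounds for 16 hours before the ATP read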
GRIN3A LBD mod: NR3A (human) ligand-binding domain modulation; NR3A LBD differential scanning fluorimetry, Tm shift; 0% = protein alone, 100% = glycine-bound protein; Tm shift relative to glycine control, % at 25 µM; actives 2.5% (n = 340,000);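 active = melting temperature shift of at least 10% of the positive control shift, at one fixed dose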
Cardio protect: protects H9c2 cardiomyocytes from peroxide injury. H2O2 injury protection, ATPLite, 2 h. protection from H2O2 cell death, % at 20 µM. actives 0.63% (n = 360,000). AID 588492;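 active = compounds giving at least 50% protection of heart cells from peroxide-induced death in the single-dose screen, raw or plate-pattern-corrected value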;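 note: 0% = DMSO wells with peroxide and 100% = DMSO wells without peroxide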
FAS TE block: inhibitors of human fatty acid synthase thioesterase domain; P49327; inhibition, % at 15 µM; actives 0.67% (n = 360,000); recombinant FAS-TE, OMFH fluorogenic substrate, fluorescence endpoint;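 active = compounds whose normalised, plate-corrected inhibition of enzyme fluorescence in the single-dose primary screen is 50% or more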;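 note: 0% = DMSO with enzyme and 100% = substrate without enzyme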
FAS-TE inh conf: confirmation of human fatty acid synthase thioesterase inhibitors; shares compounds with FAS TE block; inhibition, % at 15 µM; recombinant FAS-TE, OMFH fluorogenic substrate, fluorescence; actives 45% (n = 2,300);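 active = compounds inhibiting the enzyme by at least 50% at 15 µM in any one of the replicates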;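 note: 0% = enzyme with DMSO only and 100% = wells lacking enzyme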
Starred values were filed as active, the others as inactive. The list is not random: actives were taken first. Their share in the collection is about 4%.

`Cc1cccc(N2CCN(C(=O)CNC(=O)Cc3ccccc3)CC2)c1C` gave SENP1 FRET inh 5, Arr AP2 block 4, hiPSC survival 5, GRIN3A LBD mod 1, Cardio protect -4 and FAS TE block 2.
Screening N#CCSc1ccccc1NC(=O)COC(=O)C1CCN(C(=O)c2ccc(Cl)cc2)CC1 returned SENP1 FRET inh 3, hiPSC survival 1, Cardio protect 8 and FAS TE block -6.
For CC1=C(C(=O)N(C)C)CC(CC(=O)NC2CCCC2)C(=O)N1Cc1ccccc1 (centres undefined) the results were SENP1 FRET inh 3, hiPSC survival -2, Cardio protect -5 and FAS TE block -11.
For CN(C)CCNC(=O)c1cccc(-c2cccc3nncn23)c1 the results were SENP1 FRET inh 2, hiPSC survival -2, Cardio protect 6 and FAS TE block -11.
`O=C1/C(=C\c2cccc([N+](=O)[O-])c2O)SC(=S)N1Cc1ccccc1` gave SENP1 FRET inh 6, Arr AP2 block 9, hiPSC survival 2, GRIN3A LBD mod 1, Cardio protect -17 and FAS TE block 18.
`COc1ccc(C(=O)CN(CCC(=O)O)S(=O)(=O)c2ccc([N+](=O)[O-])cc2)cc1` gave SENP1 FRET inh 0, Arr AP2 block -7, hiPSC survival 1, GRIN3A LBD mod 3, Cardio protect -8, FAS TE block 71* and FAS-TE inh conf 80*.
Screening O=c1oc(-c2ccccc2)nc2sc3c(c12)CCC3 returned SENP1 FRET inh -102, Arr AP2 block 9, hiPSC survival 4, GRIN3A LBD mod -1, Cardio protect -8 and FAS TE block 41.
Cc1c(C(=O)OCCOc2ccc(Br)cc2)sc(=S)n1C was read as SENP1 FRET inh 2, Arr AP2 block -3, hiPSC survival 3, GRIN3A LBD mod -3, Cardio protect -5, FAS TE block 69* and FAS-TE inh conf 63*.
Screening N#Cc1cc(Oc2ccc(Cl)cc2)c(N2CCOCC2)cc1C#N returned SENP1 FRET inh 0, Arr AP2 block -15, hiPSC survival 0, GRIN3A LBD mod 1, Cardio protect -2, FAS TE block 67* and FAS-TE inh conf 30*.
Screening CC(C)(C)CC(C)(C)NC(=S)Nc1ccc2nc(-c3ccccn3)c(-c3ccccn3)nc2c1 returned SENP1 FRET inh -19, Arr AP2 block 10, hiPSC survival 0, GRIN3A LBD mod -10, Cardio protect -10 and FAS TE block 4.
For O=C(/C=C/c1cccc([N+](=O)[O-])c1)NCCc1ccc(F)cc1 the results were SENP1 FRET inh 1, Arr AP2 block 4, hiPSC survival -2, GRIN3A LBD mod 1, Cardio protect 11, FAS TE block 52* and FAS-TE inh conf 51*.
O=C(N/N=C/c1ccncc1)c1ccc(NC(=O)c2ccc(Cl)cc2)cc1 was read as SENP1 FRET inh 1, Arr AP2 block -4, hiPSC survival 0, GRIN3A LBD mod -2, Cardio protect 2 and FAS TE block -10.
O=[N+]([O-])c1cccnc1NCCc1c[nH]c2ccccc12 was read as SENP1 FRET inh 2, Arr AP2 block 3, hiPSC survival 0, GRIN3A LBD mod 1, Cardio protect 1 and FAS TE block 0.
`CC#CCN1c2ccccc2[C@]23C[C@@H](C(=O)OC)N(C(=O)c4cc(C)oc4C)C2=NC(C(=O)OC)=C(C(=O)OC)[C@H]13` gave SENP1 FRET inh 2, Arr AP2 block 1, hiPSC survival -3, GRIN3A LBD mod -1, Cardio protect 36, FAS TE block 59* and FAS-TE inh conf 19.
`O=[N+]([O-])c1cc(-c2nnc(Nc3ccccc3)c3ccccc23)ccc1N1CCOCC1` gave SENP1 FRET inh 4, Arr AP2 block 33, hiPSC survival -2, GRIN3A LBD mod -4, Cardio protect 12, FAS TE block 63* and FAS-TE inh conf 15.
Cc1ccc(S(=O)(=O)N2C[C@H]3C(=O)C[C@@H]4C(=O)N(c5ccccc5)C(=O)[C@@H]4[C@@H]3C[C@@H]2c2ccccc2)cc1 was read as SENP1 FRET inh 0, hiPSC survival 0, Cardio protect 0, FAS TE block 75* and FAS-TE inh conf 39.
For CCOC(=O)CC(=O)CSc1nc(C)cc(C)c1C#N the results were SENP1 FRET inh -66, Arr AP2 block 7, hiPSC survival -1, GRIN3A LBD mod -1, Cardio protect 8 and FAS TE block 3.
`COc1ccc(C(=O)NCCc2ccccc2)cc1[N+](=O)[O-]` gave SENP1 FRET inh 1, Arr AP2 block -15, hiPSC survival 0, GRIN3A LBD mod 2, Cardio protect 3 and FAS TE block 12.
Screening O=C(Nc1ccccc1)c1cc2ccccc2c(=O)s1 returned SENP1 FRET inh 3, Arr AP2 block 8, hiPSC survival -1, GRIN3A LBD mod -7, Cardio protect 9 and FAS TE block 15.
For Cc1sc2nc(SCC(=O)N3CCCCC3)[nH]c(=O)c2c1C the results were SENP1 FRET inh -17, Arr AP2 block -12, hiPSC survival 3, GRIN3A LBD mod -4, Cardio protect 39 and FAS TE block -6.
`CN1CCN(c2ccc([N+](=O)[O-])cc2/C=N/NC(=O)c2ccc(F)cc2)CC1` gave SENP1 FRET inh 1, Arr AP2 block 16, hiPSC survival -1, GRIN3A LBD mod -6, Cardio protect 31, FAS TE block 52* and FAS-TE inh conf 51*.
For C(=C\c1ccccc1)/CN1CCN(C(c2nnnn2Cc2ccccc2)C2CC2)CC1 (centres undefined) the results were SENP1 FRET inh 2, hiPSC survival -1, Cardio protect -4 and FAS TE block 2.
Screening CCOC(=O)C1CCN(C(=O)COc2ccc([N+](=O)[O-])cc2)CC1 returned SENP1 FRET inh 0, Arr AP2 block 2, hiPSC survival -2, GRIN3A LBD mod 1, Cardio protect 12, FAS TE block 59* and FAS-TE inh conf 67*.
`COc1ccccc1/C=C(\NC(=O)c1ccc(OC)c(OC)c1)C(=O)Nc1ccc([N+](=O)[O-])cc1` gave SENP1 FRET inh -1, Arr AP2 block 0, hiPSC survival -1, GRIN3A LBD mod 0, Cardio protect -3, FAS TE block 86* and FAS-TE inh conf 18.
CSc1ccc(CNC(=O)C2(C)CCCN2CC(C)C)cc1 (centres undefined) was read as SENP1 FRET inh -11, hiPSC survival -1, Cardio protect 1 and FAS TE block -1.
